Assay results as given in ChEMBL document CHEMBL1126175, “Synthesis and antibacterial activity of new tetracyclic quinolone antibacterials” (J Med Chem, 1992).
Values after ≈ are worked out from the molar mass of the structure shown.

How the values were obtained:
Staphylococcus aureus [1] = test: In vitro antibacterial activity against staphylococcus aureus FDA 209P JC-1,Sa(F)(gram-positive); format: functional
Outline: (§1)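 MIC by serial 2-fold agar dilution on Mueller–Hinton agar; inoculum about 10^6 CFU/mL; MIC taken as lowest concentration preventing visible growth after 18 h at 37 °C.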

Escherichia coli [2] = test: In vitro antibacterial activity against Escherichia coli KC-14, Ec(K), (gram-negative); format: functional; outline: as §1
[3] = system: Staphylococcus epidermidis; test: In vitro antibacterial activity against staphylococcus epidermidis IAM 1296, (gram-positive); format: functional; outline: as §1
Staphylococcus aureus [4] = test: In vitro antibacterial activity against staphylococcus aureus IID 803,(gram-positive); format: functional; outline: as §1
Escherichia coli [5] = test: In vitro antibacterial activity against Escherichia coli NIHJ JC-2,(gram-negative)
Pseudomonas aeruginosa [6] = test: In vitro antibacterial activity against Pseudomonas aeruginosa E-2,Pa(E),(gram-negative); format: functional; outline: as §1
Pseudomonas aeruginosa [7] = test: In vitro antibacterial activity against Pseudomonas aeruginosa IFO 3445,Pa(I),(gram-negative); format: functional; outline: as §1
Enterococcus faecalis [8] = test: In vitro antibacterial activity against Enterococcus faecalis IID 682,[…],(gram-positive); format: functional; outline: as §1
Klebsiella pneumoniae = test: In vitro antibacterial activity against klebsiella pneumoniae B54,Kp,(gram-negative); format: functional
Escherichia coli [9] = test: In vitro antibacterial activity was measured against nalidixic acid resistant strain 4 from Escherichia coli KC-14; format: functional
Outline: (§2)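 MIC by serial 2-fold agar dilution on Mueller–Hinton agar, inoculum about 10^6 CFU/mL. Plates were incubated 37 °C for 18 h. MIC was the lowest concentration preventing visible growth.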

Escherichia coli [10] = test: In vitro antibacterial activity was measured against nalidixic acid resistant strain 6 from Escherichia coli KC-14; format: functional; outline: as §2
Escherichia coli [11] = test: In vitro antibacterial activity was measured against nalidixic acid resistant strain 5 from Escherichia coli KC-14; format: functional; outline: as §2
Escherichia coli [12] = test: In vitro antibacterial activity was measured against nalidixic acid resistant strain 1 from Escherichia coli KC-14; format: functional; outline: as §2
Escherichia coli [13] = test: In vitro antibacterial activity was measured against nalidixic acid resistant strain 3 from Escherichia coli KC-14; format: functional; outline: as §2
Escherichia coli [14] = test: In vitro antibacterial activity was measured against nalidixic acid resistant strain 2 from Escherichia coli KC-14; format: functional; outline: as §2
Escherichia coli [15] = test: In vitro antibacterial activity was measured against nalidixic acid resistant strain 7 from Escherichia coli KC-14; format: functional; outline: as §2
Enterococcus faecalis [16] = test: In vitro antibacterial activity against Enterococcus faecalis IID 682,Ef.([…]); format: functional; outline: as §1

| MIC (Staphylococcus aureus [1]) | MIC (Escherichia coli [2]) | MIC [3] | MIC (Staphylococcus aureus [4]) | MIC (Escherichia coli [5]) | MIC (Pseudomonas aeruginosa [6]) | MIC (Pseudomonas aeruginosa [7]) | MIC (Enterococcus faecalis [8]) | MIC (Klebsiella pneumoniae) | MIC (Escherichia coli [9]) | MIC (Escherichia coli [10]) | MIC (Escherichia coli [11]) | MIC (Escherichia coli [12]) | MIC (Escherichia coli [13]) | MIC (Escherichia coli [14]) | MIC (Escherichia coli [15]) | MIC (Enterococcus faecalis [16]) | SMILES |
| --- | --- | --- | --- | --- | --- | --- | --- | --- | --- | --- | --- | --- | --- | --- | --- | --- | --- |
| 1.56 µg/mL (≈ 3.98 µM) | 3.13 µg/mL (≈ 7.98 µM) | > 25 µg/mL | 1.56 µg/mL (≈ 3.98 µM) | 3.13 µg/mL (≈ 7.98 µM) | > 25 µg/mL | > 25 µg/mL | > 25 µg/mL | 1.56 µg/mL (≈ 3.98 µM) | – | – | – | – | – | – | – | – | O=C(O)c1c(=O)c2cc(F)c(N3C[C@H](O)[C@@H](O)C3)c3c2n2c(csc12)CO3 |
| 0.2 µg/mL | 0.1 µg/mL | 0.39 µg/mL | 0.2 µg/mL | 0.2 µg/mL | 3.13 µg/mL | 3.13 µg/mL | 0.78 µg/mL | 0.39 µg/mL | – | – | – | – | – | – | – | – | C[C@@H]1CN(c2c(F)cc3c(=O)c(C(=O)O)c4scc5n4c3c2OC5)C[C@H](C)N1.Cl |
| 0.2 µg/mL (≈ 0.593 µM) | 0.2 µg/mL (≈ 0.593 µM) | 0.2 µg/mL (≈ 0.593 µM) | 0.1 µg/mL (≈ 0.296 µM) | 0.39 µg/mL (≈ 1.16 µM) | 3.13 µg/mL (≈ 9.28 µM) | 1.56 µg/mL (≈ 4.62 µM) | 3.13 µg/mL (≈ 9.28 µM) | 0.39 µg/mL (≈ 1.16 µM) | – | – | – | – | – | – | – | – | CSc1c(F)cc2c(=O)c(C(=O)O)c3scc4n3c2c1OC4 |
| 0.025 µg/mL (≈ 0.0664 µM) | 0.05 µg/mL (≈ 0.133 µM) | 0.2 µg/mL (≈ 0.531 µM) | 0.025 µg/mL (≈ 0.0664 µM) | 0.05 µg/mL (≈ 0.133 µM) | 0.39 µg/mL (≈ 1.04 µM) | 0.39 µg/mL (≈ 1.04 µM) | 0.2 µg/mL (≈ 0.531 µM) | 0.05 µg/mL (≈ 0.133 µM) | 0.78 µg/mL (≈ 2.07 µM) | 0.39 µg/mL (≈ 1.04 µM) | 0.78 µg/mL (≈ 2.07 µM) | > 3.13 µg/mL | 0.78 µg/mL (≈ 2.07 µM) | > 3.13 µg/mL | 0.2 µg/mL (≈ 0.531 µM) | – | O=C(O)c1c(=O)c2cc(F)c(N3CCC(O)C3)c3c2n2c(csc12)CO3 (centres undefined) |
| 0.025 µg/mL (≈ 0.0694 µM) | 0.2 µg/mL (≈ 0.555 µM) | 0.05 µg/mL (≈ 0.139 µM) | 0.05 µg/mL (≈ 0.139 µM) | 0.2 µg/mL (≈ 0.555 µM) | 1.56 µg/mL (≈ 4.33 µM) | 1.56 µg/mL (≈ 4.33 µM) | 0.2 µg/mL (≈ 0.555 µM) | 0.2 µg/mL (≈ 0.555 µM) | – | – | – | – | – | – | – | – | O=C(O)c1c(=O)c2cc(F)c(N3CCCC3)c3c2n2c(csc12)CO3 |
| 0.05 µg/mL (≈ 0.127 µM) | 0.39 µg/mL (≈ 0.994 µM) | 0.1 µg/mL (≈ 0.255 µM) | 0.05 µg/mL (≈ 0.127 µM) | 0.39 µg/mL (≈ 0.994 µM) | 3.13 µg/mL (≈ 7.98 µM) | 6.25 µg/mL (≈ 15.9 µM) | 3.13 µg/mL (≈ 7.98 µM) | 0.39 µg/mL (≈ 0.994 µM) | – | – | – | – | – | – | – | – | O=C(O)c1c(=O)c2cc(F)c(N3CCSCC3)c3c2n2c(csc12)CO3 |
| 3.13 µg/mL (≈ 8.04 µM) | 1.56 µg/mL (≈ 4.01 µM) | 12.5 µg/mL (≈ 32.1 µM) | 1.56 µg/mL (≈ 4.01 µM) | 1.56 µg/mL (≈ 4.01 µM) | 6.25 µg/mL (≈ 16.1 µM) | 6.25 µg/mL (≈ 16.1 µM) | 3.13 µg/mL (≈ 8.04 µM) | 1.56 µg/mL (≈ 4.01 µM) | – | – | – | – | – | – | – | – | O=C1CN(c2c(F)cc3c(=O)c(C(=O)O)c4scc5n4c3c2OC5)CCN1 |
| 0.2 µg/mL (≈ 0.623 µM) | 0.78 µg/mL (≈ 2.43 µM) | 0.39 µg/mL (≈ 1.21 µM) | 0.2 µg/mL (≈ 0.623 µM) | – | 6.25 µg/mL (≈ 19.5 µM) | 3.13 µg/mL (≈ 9.74 µM) | 6.25 µg/mL (≈ 19.5 µM) | 0.2 µg/mL (≈ 0.623 µM) | – | – | – | – | – | – | – | 6.25 µg/mL (≈ 19.5 µM) | COc1c(F)cc2c(=O)c(C(=O)O)c3scc4n3c2c1OC4 |
| 0.2 µg/mL (≈ 0.479 µM) | 1.56 µg/mL (≈ 3.74 µM) | 0.78 µg/mL (≈ 1.87 µM) | 0.1 µg/mL (≈ 0.24 µM) | 1.56 µg/mL (≈ 3.74 µM) | 6.25 µg/mL (≈ 15 µM) | 6.25 µg/mL (≈ 15 µM) | 0.78 µg/mL (≈ 1.87 µM) | 1.56 µg/mL (≈ 3.74 µM) | – | – | – | – | – | – | – | – | CC(=O)NC1CCN(c2c(F)cc3c(=O)c(C(=O)O)c4scc5n4c3c2OC5)C1 (centres undefined) |
| 0.2 µg/mL (≈ 0.533 µM) | 0.1 µg/mL (≈ 0.266 µM) | 0.78 µg/mL (≈ 2.08 µM) | 0.39 µg/mL (≈ 1.04 µM) | 0.2 µg/mL (≈ 0.533 µM) | 0.78 µg/mL (≈ 2.08 µM) | 0.78 µg/mL (≈ 2.08 µM) | 0.78 µg/mL (≈ 2.08 µM) | 0.1 µg/mL (≈ 0.266 µM) | – | – | – | – | – | – | – | – | NC1CCN(c2c(F)cc3c(=O)c(C(=O)O)c4scc5n4c3c2OC5)C1 (centres undefined) |
| 0.2 µg/mL (≈ 0.479 µM) | 0.39 µg/mL (≈ 0.934 µM) | 0.1 µg/mL (≈ 0.24 µM) | 0.2 µg/mL (≈ 0.479 µM) | – | 3.13 µg/mL (≈ 7.5 µM) | 25 µg/mL (≈ 59.9 µM) | 0.39 µg/mL (≈ 0.934 µM) | 0.39 µg/mL (≈ 0.934 µM) | – | – | – | – | – | – | – | – | CCNCC1CCN(c2c(F)cc3c(=O)c(C(=O)O)c4scc5n4c3c2OC5)C1 (centres undefined) |

| SMILES | MIC (Staphylococcus aureus [1]) | MIC (Escherichia coli [2]) | MIC [3] | MIC (Staphylococcus aureus [4]) | MIC (Escherichia coli [5]) | MIC (Pseudomonas aeruginosa [6]) | MIC (Pseudomonas aeruginosa [7]) | MIC (Enterococcus faecalis [8]) | MIC (Klebsiella pneumoniae) | MIC (Escherichia coli [9]) | MIC (Escherichia coli [10]) | MIC (Escherichia coli [11]) | MIC (Escherichia coli [12]) | MIC (Escherichia coli [13]) | MIC (Escherichia coli [14]) | MIC (Escherichia coli [15]) | MIC (Enterococcus faecalis [16]) |
| --- | --- | --- | --- | --- | --- | --- | --- | --- | --- | --- | --- | --- | --- | --- | --- | --- | --- |
| O=C(O)c1c(=O)c2cc(F)c(N3CCNCC3)c3c2n2c(csc12)CO3 | 0.39 µg/mL (≈ 1.04 µM) | 0.1 µg/mL (≈ 0.266 µM) | 1.56 µg/mL (≈ 4.16 µM) | 0.39 µg/mL (≈ 1.04 µM) | 0.1 µg/mL (≈ 0.266 µM) | 0.78 µg/mL (≈ 2.08 µM) | 0.78 µg/mL (≈ 2.08 µM) | 0.78 µg/mL (≈ 2.08 µM) | 0.05 µg/mL (≈ 0.133 µM) | – | – | – | – | – | – | – | – |
